This note sets out measurements from ChEMBL document CHEMBL1155242, “Radiolabeled 5-iodo-3'-O-(17beta-succinyl-5alpha-androstan-3-one)-2'-deoxyuridine and its 5'-monophosphate for imaging and therapy of androgen receptor-positive cancers: synthesis and biological evaluation” (J Med Chem, 2009).

The nature of data set [1]: Biodistribution in large intestine of athymic NCr mouse xenografted with human OVCAR-3 cells assessed per gram of tissue at an average 39.5 uCi/dose, ip administered 9 days after tumor implantation as six fractionated doses every 4 days measured after 2 weeks of last dose by gamma counting. Particulars: in vivo, 336 h. The format is ADME, organism-based. The essentials: (§1)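 OVCAR-3-bearing and healthy athymic mice given fractionated ip doses on the six-dose every-4-days schedule; tissues, tumor and lavaged cells γ-counted at necropsy, %ID/g; DNA-bound 125I in cells measured as cpm/cell.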
A general note: A xenograft is tissue or cells of one species grown in another, often human tumour cells in immunodeficient mice.

For the next data set, the system named is Blood. The experiment in a line: Biodistribution in blood of athymic NCr mouse xenografted with human OVCAR-3 cells assessed per gram of tissue at 0.25 mCi, ip administered 31 days after tumor implantation as single bolus dose measured 55 days after implantation by gamma counting in presence of SHBG. It is filed as ADME, organism-based. Particulars: in vivo. The essentials: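 Mice given one ip bolus of 0.25 mCi co-injected with SHBG; blood, tumor cells, solid tumors and normal tissues taken at necropsy and counted; %ID/g decay-corrected.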

A short description of data set [2]: Ratio of drug level in tumor to kidney in athymic NCr mouse xenografted with human OVCAR-3 cells at 180 uCi, ip administered 9 days after tumor implantation as six fractionated doses every 4 days measured after 24 hrs by gamma counting. The format is ADME, organism-based. The note with it: in vivo.
A short description of data set [3]: Ratio of drug level in tumor to spleen in athymic NCr mouse xenografted with human OVCAR-3 cells at 180 uCi, ip administered 9 days after tumor implantation as six fractionated doses every 4 days measured after 48 hrs by gamma counting. It is filed as ADME, organism-based. Particulars: in vivo.
Data set [4] is described as follows: Biodistribution in […] in athymic NCr mouse xenografted with human OVCAR-3 cells at 45 uCi, ip after 72 hrs by gamma counting. It is filed as ADME, organism-based. The note with it: in vivo. The essentials:
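Athymic NCr-nu/nu mice with ip OVCAR-3; 45 μCi given ip without prior SSKI. Whole-body planar imaging at 72 h with region-of-interest analysis as percent of whole-body activity; peritoneal lavage cells and ascites counted.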

Data set [5] relates to OVCAR-3. The experiment in a line: Cellular uptake in human OVCAR-3 cells xenografted in athymic NCr mouse assessed as [125I]UdR retention per cell at an average 39.5 uCi/dose, ip administered 9 days after tumor implantation as six fractionated doses every 4 days measured after 2 weeks of last dose by gamma counting. The format is ADME, organism-based. The note with it: in vivo, 336 h. The essentials:
as §1

Data set [6] can be described thus: Ratio of drug level in tumor to liver in athymic NCr mouse xenografted with human OVCAR-3 cells at 180 uCi, ip administered 9 days after tumor implantation as six fractionated doses every 4 days measured after 1.5 hrs by gamma counting. The note with it: in vivo. The format is ADME, organism-based.
A further data set deals with Serum. The experiment in a line: Stability in human serum assessed as half life at 10 to 20 uCi/mL by size-exclusion HPLC analysis. The format is ADME, cell-free. The essentials:
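The compound was incubated with rabbit or human serum at ambient temperature, and aliquots were taken at 1, 5 and 24 h. Aliquots were run on size-exclusion HPLC (TSK3000; 0.1 M potassium phosphate/0.1 M Na2SO4, pH 6.8, then an acetonitrile gradient). Extracts were run on C18 reversed-phase HPLC (water/acetonitrile with 0.07% TFA). Half-lives came from a monoexponential fit.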
For orientation: In gel filtration, larger molecules generally elute earlier.

Data set [7] deals with T1, Sex hormone-binding globulin (Oryctolagus cuniculus, UniProt P15196).
T1 sequence (P15196 whole entry): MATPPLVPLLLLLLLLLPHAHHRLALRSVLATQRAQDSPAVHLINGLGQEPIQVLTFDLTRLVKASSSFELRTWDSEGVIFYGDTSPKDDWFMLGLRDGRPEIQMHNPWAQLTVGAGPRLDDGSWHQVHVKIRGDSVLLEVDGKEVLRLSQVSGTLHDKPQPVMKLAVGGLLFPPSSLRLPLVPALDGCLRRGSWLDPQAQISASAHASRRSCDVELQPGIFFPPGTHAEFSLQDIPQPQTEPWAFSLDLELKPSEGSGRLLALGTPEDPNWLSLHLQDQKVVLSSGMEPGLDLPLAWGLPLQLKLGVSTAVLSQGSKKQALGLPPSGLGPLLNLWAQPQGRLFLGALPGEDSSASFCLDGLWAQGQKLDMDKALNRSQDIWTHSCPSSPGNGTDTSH
The experiment in a line: Binding affinity to rabbit sex hormone binding globulin assessed as intact compound remaining at 10 to 20 uCi/mL after 60 mins by size-exclusion HPLC analysis. Particulars: read-out: Stability. It is filed as ADME. Put shortly: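 Radioligand incubated 60 min in rabbit serum; size-exclusion HPLC as for SHBG binding (phosphate/Na2SO4 pH 6.8, then CH3CN gradient) for SHBG-bound peak, with extracts run on C18 for intact compound.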

Data set [8] concerns OVCAR-3. In words: Cytotoxicity against human OVCAR-3 cells expressing androgen receptor at 5 uCi/mL after 24 hrs. It is filed as functional.
A short description of data set [9]: Chemical stability in RPMI-1640 serum-free medium assessed as intact compound remaining at 12.2 uCi up to 6 hrs by HPLC analysis. Particulars: read-out: Stability. It is filed as physicochemical.
Data set [10] in a line: Stability in human OVCAR-3 cells expressing androgen receptor assessed as assessed as compound degradation at 0.01 to 5 uCi/mL up to 24 hrs by silica gel instant thin layer chromatography. The format is ADME, cell-based. The note with it: read-out: Activity.
For data set [11], the system named is OVCAR-3. The experiment in a line: Cellular uptake in human OVCAR-3 cells xenografted in athymic NCr mouse assessed per gram of cells at 180 uCi, ip administered 9 days after tumor implantation as six fractionated doses every 4 days measured after 12 days by gamma counting. The format is ADME, organism-based. The note with it: in vivo, 288 h. Put shortly:
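Mice treated with one, three or six ip doses; nonadherent OVCAR-3 cells lavaged at necropsy, 12 days after last of six doses, and counted; %ID/g decay-corrected; DNA-bound fraction measured.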

Data set [12] is described as follows: Biodistribution in peritoneum of athymic NCr mouse xenografted with human OVCAR-3 cells at 1.12 uCi, ip after 1.5 hrs by gamma counting. It is filed as ADME, organism-based. The note with it: in vivo.
Data set [13] is described as follows: Ratio of drug level in tumor to liver in athymic NCr mouse xenografted with human OVCAR-3 cells at 180 uCi, ip administered 9 days after tumor implantation as six fractionated doses every 4 days measured after 72 hrs by gamma counting. The format is ADME, organism-based. Particulars: in vivo.
Data set [14] in a line: Ratio of drug level in tumor to kidney in athymic NCr mouse xenografted with human OVCAR-3 cells at 180 uCi, ip administered 9 days after tumor implantation as six fractionated doses every 4 days measured after 72 hrs by gamma counting. The format is ADME, organism-based. Particulars: in vivo.
Data set [15] can be described thus: Chemical stability in RPMI-1640 serum-free medium assessed as half life at 12.2 uCi by HPLC analysis. It is filed as physicochemical.
Data set [16] can be described thus: Ratio of drug level in tumor to uterus in athymic NCr mouse xenografted with human OVCAR-3 cells at 180 uCi, ip administered 9 days after tumor implantation as six fractionated doses every 4 days measured after 48 hrs by gamma counting. It is filed as ADME, organism-based. The note with it: in vivo.
Data set [17] in a line: Ratio of drug level in tumor to kidney in athymic NCr mouse xenografted with human OVCAR-3 cells at 180 uCi, ip administered 9 days after tumor implantation as six fractionated doses every 4 days measured after 1.5 hrs by gamma counting. It is filed as ADME, organism-based. The note with it: in vivo.
Data set [18] in a line: Biodistribution in peritoneum of athymic NCr mouse xenografted with human OVCAR-3 cells at 1.12 uCi, ip after 24 hrs by gamma counting. The format is ADME, organism-based. Particulars: in vivo.
Data set [19] is described as follows: Chemical stability in phosphate buffer saline at 0.85 uCi after 1265 mins by HPLC analysis. It is filed as physicochemical.
Another data set concerns LNCaP. In words: Cellular uptake in proliferating human LNCAP cells expressing androgen receptor assessed as [125I]UdR retention per cell at 1 to 4 uCi/mL after 24 hrs by gamma counting. It is filed as ADME, cell-based. The essentials:
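Proliferating LNCaP monolayers exposed 24 h to a range of radioligand concentrations; whole-cell uptake measured.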

Take `C[C@]12CCC(=O)C[C@@H]1CC[C@@H]1[C@@H]2CC[C@]2(C)[C@@H](OC(=O)CCC(=O)O[C@H]3C[C@H](n4cc([125I])c(=O)[nH]c4=O)O[C@@H]3COP(=O)(O)O)CC[C@@H]12`: the Drug uptake in [1] came out at 0.008 %ID; in the data set with Blood, 0.057 %ID.

On to `C[C@]12CCC(=O)C[C@@H]1CC[C@@H]1[C@@H]2CC[C@]2(C)[C@@H](OC(=O)CCC(=O)O[C@H]3C[C@H](n4cc([125I])c(=O)[nH]c4=O)O[C@@H]3CO)CC[C@@H]12`, for which the Ratio stood at 79.1 in data set [2]; 24.8 in data set [3]; 1.4 in data set [6]; 21.8 in [13]; 31.9 in [14]; 16.6 in [16]. Also, in [17], the Ratio was determined as 0.9. The Drug uptake was 3.4% in data set [4]; 0.0124 cpm in the data set on OVCAR-3 [5]; 0.5 %ID in the data set with OVCAR-3 [11]; 29% in [12]; over 95% in [18]. Moreover, the t1/2 was determined as 14.7 h in the data set on Serum and 54.2 h in [15]. Also, the remaining at 1 h in data set [7] is over 84%. The compound also displayed an Activity with OVCAR-3 [8] of 20%. In addition, the remaining at 6 h, 12.2 uCi in [9] came out at 90%. Moreover, the metabolised at 24 h in [10] worked out at 1.1%. Also, in data set [19], the Stability result was “Stable”. Further, the Bmax in the data set with LNCaP came out at 1.4 ×10⁻⁶ pmol.
